Results published in ChEMBL document CHEMBL1629686, “Substrate selectivity and a novel role in inhibitor discrimination by residue 237 in the KPC-2 beta-lactamase” (Antimicrob Agents Chemother, 2010).
≈ marks a conversion by molar mass, not a printed value.

Assays:
Escherichia coli [1] = assay: Antimicrobial activity against Escherichia coli DH10B harboring beta-lactamase KPC-2 T237C mutant by agar dilution method; format: functional; conditions: K-12 DH10B
Outline: (§1)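 LB agar dilution MICs followed CLSI criteria, with inocula applied by Steers replicator. […] Piperacillin-tazobactam was tested at an 8:1 ratio. Wild-type and mutant blaKPC-2 were carried on pBC SK(+), or wild type on pBR322-catI, in E. coli DH10B.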

Escherichia coli [2] = assay: Antimicrobial activity against Escherichia coli DH10B harboring beta-lactamase KPC-2 T237V mutant by agar dilution method; format: functional; conditions: K-12 DH10B; outline: as §1
Escherichia coli [3] = assay: Antimicrobial activity against Escherichia coli DH10B harboring beta-lactamase KPC-2 T237M mutant by agar dilution method; format: functional; conditions: K-12 DH10B; outline: as §1
Escherichia coli [4] = assay: Antimicrobial activity against Escherichia coli DH10B harboring beta-lactamase KPC-2 T237G mutant by agar dilution method; format: functional; conditions: K-12 DH10B; outline: as §1
Escherichia coli [5] = assay: Antimicrobial activity against Escherichia coli DH10B harboring beta-lactamase KPC-2 T237I mutant by agar dilution method; format: functional; conditions: K-12 DH10B; outline: as §1
Escherichia coli [6] = assay: Antimicrobial activity against Escherichia coli DH10B harboring plasmid pBR322-catI carrying beta-lactamase KPC-2 by agar dilution method; format: functional; conditions: K-12 DH10B; outline: as §1
Escherichia coli [7] = assay: Antimicrobial activity against Escherichia coli DH10B harboring plasmid pBC SK(+) carrying wild type beta-lactamase KPC-2 by agar dilution method; format: functional; conditions: K-12 DH10B; outline: as §1
Escherichia coli [8] = assay: Antimicrobial activity against Escherichia coli DH10B by agar dilution method; format: functional; conditions: K-12 DH10B; outline: as §1
Escherichia coli [9] = assay: Antimicrobial activity against Escherichia coli DH10B harboring beta-lactamase KPC-2 T237R mutant by agar dilution method; format: functional; conditions: K-12 DH10B; outline: as §1
Escherichia coli [10] = assay: Antimicrobial activity against Escherichia coli DH10B harboring beta-lactamase KPC-2 T237N mutant by agar dilution method; format: functional; conditions: K-12 DH10B; outline: as §1
Escherichia coli [11] = assay: Antimicrobial activity against Escherichia coli DH10B harboring beta-lactamase KPC-2 T237A mutant by agar dilution method; format: functional; conditions: K-12 DH10B; outline: as §1
Escherichia coli [12] = assay: Antimicrobial activity against Escherichia coli DH10B harboring beta-lactamase KPC-2 T237P mutant by agar dilution method; format: functional; conditions: K-12 DH10B; outline: as §1
Escherichia coli [13] = assay: Antimicrobial activity against Escherichia coli DH10B harboring beta-lactamase KPC-2 T237L mutant by agar dilution method; format: functional; conditions: K-12 DH10B; outline: as §1
Escherichia coli [14] = assay: Antimicrobial activity against Escherichia coli DH10B harboring plasmid […] by agar dilution method; format: functional; conditions: K-12 DH10B; outline: as §1
Escherichia coli [15] = assay: Antimicrobial activity against Escherichia coli DH10B harboring beta-lactamase KPC-2 T237Y mutant by agar dilution method; format: functional; conditions: K-12 DH10B; outline: as §1
Escherichia coli [16] = assay: Antimicrobial activity against Escherichia coli DH10B harboring beta-lactamase KPC-2 T237E mutant by agar dilution method; format: functional; conditions: K-12 DH10B; outline: as §1
Escherichia coli [17] = assay: Antimicrobial activity against Escherichia coli DH10B harboring beta-lactamase KPC-2 T237K mutant by agar dilution method; format: functional; conditions: K-12 DH10B; outline: as §1
Escherichia coli [18] = assay: Antimicrobial activity against Escherichia coli DH10B harboring beta-lactamase KPC-2 T237W mutant by agar dilution method; format: functional; conditions: K-12 DH10B; outline: as §1
Escherichia coli [19] = assay: Antimicrobial activity against Escherichia coli DH10B harboring beta-lactamase KPC-2 T237H mutant by agar dilution method; format: functional; conditions: K-12 DH10B; outline: as §1
Escherichia coli [20] = assay: Antimicrobial activity against Escherichia coli DH10B harboring beta-lactamase KPC-2 T237Q mutant by agar dilution method; format: functional; conditions: K-12 DH10B; outline: as §1
Escherichia coli [21] = assay: Antimicrobial activity against Escherichia coli DH10B harboring beta-lactamase KPC-2 T237S mutant by agar dilution method; format: functional; conditions: K-12 DH10B; outline: as §1
Escherichia coli [22] = assay: Antimicrobial activity against Escherichia coli DH10B harboring beta-lactamase KPC-2 T237F mutant by agar dilution method; format: functional; conditions: K-12 DH10B; outline: as §1
Escherichia coli [23] = assay: Antimicrobial activity against Escherichia coli DH10B harboring beta-lactamase KPC-2 T237D mutant by agar dilution method; format: functional; conditions: K-12 DH10B; outline: as §1
Klebsiella pneumoniae [24] = assay: Antimicrobial activity against Klebsiella pneumoniae 1534 expressing beta-lactamase KPC-2 by agar dilution method; format: functional
Outline: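 MICs were determined by LB agar dilution following CLSI criteria, with a Steers replicator. […] Piperacillin-tazobactam was kept at an 8:1 ratio.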

Klebsiella pneumoniae [25] = assay: Activity of Klebsiella pneumoniae 1534 beta-lactamase KPC-2 T237A mutant by spectrophotometric analysis
Outline: (§2)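 Purified KPC-2 variant enzymes (periplasmic lysate from E. coli, preparative isoelectric focusing). Hydrolysis followed by diode-array spectrophotometry in 10 mM PBS, pH 7.4, room temperature. Enzyme at 10 nM with substrate in molar excess for pseudo-first-order conditions. Vmax and Km came from a nonlinear least-squares Michaelis-Menten fit.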

Klebsiella pneumoniae [26] = assay: Ratio of Kcat/Km for Klebsiella pneumoniae 1534 beta-lactamase KPC-2 T237S mutant by spectrophotometric analysis; outline: as §2
Klebsiella pneumoniae [27] = assay: Activity of Klebsiella pneumoniae 1534 beta-lactamase KPC-2 T237S mutant by spectrophotometric analysis; outline: as §2
Klebsiella pneumoniae [28] = assay: Selectivity index, Ratio of Kcat/Km for Klebsiella pneumoniae 1534 beta-lactamase KPC-2 T237S mutant to ratio of Kcat/Km for Klebsiella pneumoniae 1534 beta-lactamase KPC-2 by spectrophotometric analysis
Outline: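 Kinetics used purified enzymes in 10 mM PBS, pH 7.4, room temperature, with 10 nM enzyme and substrate in excess. Km and Vmax came from a Michaelis-Menten fit. kcat/Km of the variant was compared with wild type as ΔΔG = −RT ln of the kcat/Km ratio.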

Klebsiella pneumoniae [29] = assay: Ratio of Kcat/Km for Klebsiella pneumoniae 1534 beta-lactamase KPC-2 T237A mutant by spectrophotometric analysis; outline: as §2
[30] = Inhibition of Klebsiella pneumoniae 1534 beta-lactamase KPC-2 T237S mutant by competitive assay
Outline: (§3)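 Direct competition assay at steady state with purified enzyme at 10 nM. Inhibitor was varied from 5 μM to 5 mM, with nitrocefin 100 μM final as reporter substrate. 1/v0 was plotted against [I], and Ki(observed) was taken as y-intercept divided by slope. This was corrected by 1 + [S]/Km(nitrocefin).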

[31] = Inhibition of Klebsiella pneumoniae 1534 beta-lactamase KPC-2 T237A mutant by competitive assay; outline: as §3
Klebsiella pneumoniae [32] = assay: Ratio of Ki for Klebsiella pneumoniae 1534 beta-lactamase KPC-2 T237S mutant to Ki for Klebsiella pneumoniae wild type beta-lactamase KPC-2 by competitive assay; outline: as §3
Klebsiella pneumoniae [33] = assay: Ratio of Ki for Klebsiella pneumoniae 1534 beta-lactamase KPC-2 T237A mutant to Ki for wild type Klebsiella pneumoniae beta-lactamase KPC-2 by competitive assay

SMILES | MIC (Escherichia coli [1]) | MIC (Escherichia coli [2]) | MIC (Escherichia coli [3]) | MIC (Escherichia coli [4]) | MIC (Escherichia coli [5]) | MIC (Escherichia coli [6]) | MIC (Escherichia coli [7]) | MIC (Escherichia coli [8]) | MIC (Escherichia coli [9]) | MIC (Escherichia coli [10]) | MIC (Escherichia coli [11]) | MIC (Escherichia coli [12]) | MIC (Escherichia coli [13]) | MIC (Escherichia coli [14]) | MIC (Escherichia coli [15]) | MIC (Escherichia coli [16]) | MIC (Escherichia coli [17]) | MIC (Escherichia coli [18]) | MIC (Escherichia coli [19]) | MIC (Escherichia coli [20]) | also measured
C[C@@H](O)[C@H]1C(=O)N2C(C(=O)O)=C(S[C@@H]3CN[C@H](C(=O)Nc4cccc(C(=O)O)c4)C3)[C@H](C)[C@H]12 | 0.06 µg/mL (≈ 0.126 µM) | 0.06 µg/mL (≈ 0.126 µM) | 0.06 µg/mL (≈ 0.126 µM) | 0.06 µg/mL (≈ 0.126 µM) | 0.06 µg/mL (≈ 0.126 µM) | 2 µg/mL (≈ 4.21 µM) | 0.25 µg/mL (≈ 0.526 µM) | 0.06 µg/mL (≈ 0.126 µM) | 0.06 µg/mL (≈ 0.126 µM) | 0.06 µg/mL (≈ 0.126 µM) | 0.06 µg/mL (≈ 0.126 µM) | 0.06 µg/mL (≈ 0.126 µM) | 0.06 µg/mL (≈ 0.126 µM) | 0.06 µg/mL (≈ 0.126 µM) | 0.06 µg/mL (≈ 0.126 µM) | 0.06 µg/mL (≈ 0.126 µM) | 0.06 µg/mL (≈ 0.126 µM) | 0.06 µg/mL (≈ 0.126 µM) | 0.06 µg/mL (≈ 0.126 µM) | 0.06 µg/mL (≈ 0.126 µM) | MIC (Escherichia coli [21]): 0.5 µg/mL (≈ 1.05 µM); MIC (Escherichia coli [22]): 0.06 µg/mL (≈ 0.126 µM); MIC (Escherichia coli [23]): 0.06 µg/mL (≈ 0.126 µM); MIC (Klebsiella pneumoniae [24]): 8 µg/mL (≈ 16.8 µM)
CO/N=C(\C(=O)N[C@@H]1C(=O)N2C(C(=O)O)=C(COC(C)=O)CS[C@H]12)c1csc(N)n1 [CEFOTAXIME] | 0.06 µg/mL (≈ 0.132 µM) | 0.06 µg/mL (≈ 0.132 µM) | 0.06 µg/mL (≈ 0.132 µM) | 0.06 µg/mL (≈ 0.132 µM) | 0.06 µg/mL (≈ 0.132 µM) | 8 µg/mL (≈ 17.6 µM) | 2 µg/mL (≈ 4.39 µM) | 0.06 µg/mL (≈ 0.132 µM) | 0.06 µg/mL (≈ 0.132 µM) | 0.06 µg/mL (≈ 0.132 µM) | 0.06 µg/mL (≈ 0.132 µM) | 0.06 µg/mL (≈ 0.132 µM) | 0.06 µg/mL (≈ 0.132 µM) | 0.06 µg/mL (≈ 0.132 µM) | 0.06 µg/mL (≈ 0.132 µM) | 0.06 µg/mL (≈ 0.132 µM) | 0.06 µg/mL (≈ 0.132 µM) | 0.06 µg/mL (≈ 0.132 µM) | 0.06 µg/mL (≈ 0.132 µM) | 0.06 µg/mL (≈ 0.132 µM) | kcat (Klebsiella pneumoniae [25]): < 0.1 s⁻¹; kcat/Km (Klebsiella pneumoniae [26]): 260000 M⁻¹ s⁻¹; Km (Klebsiella pneumoniae [27]): 168 µM; kcat (Klebsiella pneumoniae [27]): 43 s⁻¹; fold change (FC) (Klebsiella pneumoniae [28]): 2.7; MIC (Escherichia coli [21]): 1 µg/mL (≈ 2.2 µM); MIC (Escherichia coli [22]): 0.06 µg/mL (≈ 0.132 µM); MIC (Escherichia coli [23]): 0.125 µg/mL (≈ 0.274 µM); MIC (Klebsiella pneumoniae [24]): 16 µg/mL (≈ 35.1 µM)
CC(=O)OCC1=C(C(=O)O)N2C(=O)[C@@H](NC(=O)Cc3cccs3)[C@H]2SC1 [CEPHALOTHIN] | 4 µg/mL (≈ 10.1 µM) | 8 µg/mL (≈ 20.2 µM) | 16 µg/mL (≈ 40.4 µM) | 4 µg/mL (≈ 10.1 µM) | 4 µg/mL (≈ 10.1 µM) | 512 µg/mL (≈ 1290 µM) | 256 µg/mL (≈ 646 µM) | 4 µg/mL (≈ 10.1 µM) | 4 µg/mL (≈ 10.1 µM) | 4 µg/mL (≈ 10.1 µM) | 32 µg/mL (≈ 80.7 µM) | 2 µg/mL (≈ 5.04 µM) | 8 µg/mL (≈ 20.2 µM) | 4 µg/mL (≈ 10.1 µM) | 16 µg/mL (≈ 40.4 µM) | 4 µg/mL (≈ 10.1 µM) | 4 µg/mL (≈ 10.1 µM) | 32 µg/mL (≈ 80.7 µM) | 16 µg/mL (≈ 40.4 µM) | 16 µg/mL (≈ 40.4 µM) | Km (Klebsiella pneumoniae [25]): 30 µM; kcat (Klebsiella pneumoniae [25]): 26 s⁻¹; kcat/Km (Klebsiella pneumoniae [26]): 3.6e+06 M⁻¹ s⁻¹; kcat/Km (Klebsiella pneumoniae [29]): 900000 M⁻¹ s⁻¹; Km (Klebsiella pneumoniae [27]): 18 µM; kcat (Klebsiella pneumoniae [27]): 65 s⁻¹; fold change (FC) (Klebsiella pneumoniae [28]): 2.7; MIC (Escherichia coli [21]): 256 µg/mL (≈ 646 µM); MIC (Escherichia coli [22]): 4 µg/mL (≈ 10.1 µM); MIC (Escherichia coli [23]): 4 µg/mL (≈ 10.1 µM); MIC (Klebsiella pneumoniae [24]): 1020 µg/mL (≈ 2580 µM)
O=C(O)[C@H]1/C(=C/CO)O[C@@H]2CC(=O)N21 [CLAVULANIC ACID] |  |  |  |  |  |  |  |  |  |  |  |  |  |  |  |  |  |  |  |  | Ki [30]: 13 µM; Ki [31]: 55 µM; fold change (FC) (Klebsiella pneumoniae [32]): 1.7; fold change (FC) (Klebsiella pneumoniae [33]): 5
